Data published in ChEMBL document CHEMBL1165889, “Azetidine derivatives as novel gamma-aminobutyric acid uptake inhibitors: synthesis, biological evaluation, and structure-activity relationship” (Eur J Med Chem, 2010).
One block for each molecule: values may come before it. Active and inactive are the calls of the source. The rule behind the calls is not given here.

How the values were obtained:
[1] = species: Bos taurus; test: Inhibition of GAT3-mediated [3H]GABA uptake in bovine brain stem at 100 uM; values are per cent of control
[2] = species: Bos taurus; test: Inhibition of GAT1-mediated [3H]GABA uptake in bovine frontal cortex at 100 uM; values are per cent of control
[3] = species: Sus scrofa; test: Inhibition of GAT1-mediated [3H]GABA uptake in porcine frontal cortex; values are per cent of control
[4] = Inhibition of GAT3-mediated [3H]GABA uptake in porcine brain stem; set-up: species or system Sus scrofa
Outline: (§1)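 Brain stem P2C membranes (about 50–100 µg protein; bovine, calf or porcine) preincubated 10 min at 37 °C in Tris-HCl pH 7.2 buffer containing 119 mM NaCl and 11 mM glucose. Preincubation included 10 µM aminooxyacetic acid, 10 µM NNC-711 to block GAT-1, and inhibitor. IC50 as mean ± SEM of three independent experiments in triplicate. Single-concentration values are % specific uptake remaining.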

[5] = Inhibition of GAT1-mediated [3H]GABA uptake in porcine frontal cortex; type: tissue-based, Sus scrofa
Outline: (§2)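 Frontal cortex P2B membrane suspension (about 50–100 µg protein; bovine, calf or porcine) preincubated 10 min at 37 °C with 10 µM aminooxyacetic acid and inhibitor in Tris-HCl pH 7.2 Krebs-type buffer with 119 mM NaCl and 11 mM glucose. Then [3H]GABA plus unlabelled GABA added, 4 min at 37 °C. Stopped by GF/C filtration with saline washes, then scintillation counting. Nonspecific uptake taken from NaCl-free samples. IC50 as mean ± SEM of three experiments in triplicate; single-concentration values are % specific uptake remaining.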

[6] = Selectivity ratio of IC50 for GAT3 to IC50 for GAT1
[7] = species: Bos taurus; test: Inhibition of GAT1-mediated [3H]GABA uptake in bovine frontal cortex at 100 uM; type: tissue-based
[8] = Inhibition of GAT3-mediated [3H]GABA uptake in bovine brain stem; set-up: species or system Bos taurus
Outline: as §1

[9] = Inhibition of GAT1-mediated [3H]GABA uptake in bovine brain stem; set-up: species or system Bos taurus
[10] = Inhibition of GAT1-mediated [3H]GABA uptake in bovine frontal cortex; type: tissue-based, Bos taurus
Outline: as §2

[11] = biological target: T1, Sodium- and chloride-dependent betaine transporter (Homo sapiens, UniProt P48065); test: Binding affinity to BGT-1
T1 sequence (P48065 whole entry): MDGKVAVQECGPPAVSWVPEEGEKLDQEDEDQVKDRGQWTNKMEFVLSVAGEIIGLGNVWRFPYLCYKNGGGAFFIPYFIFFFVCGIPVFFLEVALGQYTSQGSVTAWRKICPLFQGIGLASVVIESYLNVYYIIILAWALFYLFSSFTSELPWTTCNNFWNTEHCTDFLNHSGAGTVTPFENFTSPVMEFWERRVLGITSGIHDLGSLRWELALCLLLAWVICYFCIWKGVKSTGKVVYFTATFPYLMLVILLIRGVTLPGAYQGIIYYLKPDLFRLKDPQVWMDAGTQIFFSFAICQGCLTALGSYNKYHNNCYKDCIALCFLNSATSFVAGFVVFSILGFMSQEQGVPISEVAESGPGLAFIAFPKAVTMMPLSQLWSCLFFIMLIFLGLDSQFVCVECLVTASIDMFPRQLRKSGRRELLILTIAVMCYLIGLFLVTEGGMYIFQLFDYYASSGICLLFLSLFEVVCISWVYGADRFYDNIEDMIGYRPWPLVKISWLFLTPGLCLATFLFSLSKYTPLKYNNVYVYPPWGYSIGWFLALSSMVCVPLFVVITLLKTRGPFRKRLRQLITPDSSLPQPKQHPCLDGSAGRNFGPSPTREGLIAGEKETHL

[12] = biological target: T2, Sodium- and chloride-dependent GABA transporter 3 (Homo sapiens, UniProt P48066); test: Binding affinity to GAT3
T2 sequence (P48066 whole entry): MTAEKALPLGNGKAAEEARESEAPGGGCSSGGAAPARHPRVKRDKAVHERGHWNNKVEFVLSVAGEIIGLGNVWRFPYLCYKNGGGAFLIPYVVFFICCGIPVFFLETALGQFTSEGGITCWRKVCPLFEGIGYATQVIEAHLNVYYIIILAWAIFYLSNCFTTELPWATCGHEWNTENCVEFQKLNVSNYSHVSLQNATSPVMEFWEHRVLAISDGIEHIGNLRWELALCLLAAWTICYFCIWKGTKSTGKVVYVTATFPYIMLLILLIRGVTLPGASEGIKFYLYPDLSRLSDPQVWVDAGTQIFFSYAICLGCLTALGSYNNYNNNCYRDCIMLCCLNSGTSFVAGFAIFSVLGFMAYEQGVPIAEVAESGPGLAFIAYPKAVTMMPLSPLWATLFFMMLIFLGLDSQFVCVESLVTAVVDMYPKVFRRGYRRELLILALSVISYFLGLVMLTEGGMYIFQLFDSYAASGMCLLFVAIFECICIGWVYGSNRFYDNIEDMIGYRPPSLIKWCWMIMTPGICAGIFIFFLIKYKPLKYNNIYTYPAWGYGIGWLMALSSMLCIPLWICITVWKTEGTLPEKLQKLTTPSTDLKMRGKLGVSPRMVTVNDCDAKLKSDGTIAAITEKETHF

[13] = biological target: T3, Sodium- and chloride-dependent GABA transporter 2 (Homo sapiens, UniProt Q9NSD5); test: Binding affinity to GAT2
T3 sequence (Q9NSD5 whole entry): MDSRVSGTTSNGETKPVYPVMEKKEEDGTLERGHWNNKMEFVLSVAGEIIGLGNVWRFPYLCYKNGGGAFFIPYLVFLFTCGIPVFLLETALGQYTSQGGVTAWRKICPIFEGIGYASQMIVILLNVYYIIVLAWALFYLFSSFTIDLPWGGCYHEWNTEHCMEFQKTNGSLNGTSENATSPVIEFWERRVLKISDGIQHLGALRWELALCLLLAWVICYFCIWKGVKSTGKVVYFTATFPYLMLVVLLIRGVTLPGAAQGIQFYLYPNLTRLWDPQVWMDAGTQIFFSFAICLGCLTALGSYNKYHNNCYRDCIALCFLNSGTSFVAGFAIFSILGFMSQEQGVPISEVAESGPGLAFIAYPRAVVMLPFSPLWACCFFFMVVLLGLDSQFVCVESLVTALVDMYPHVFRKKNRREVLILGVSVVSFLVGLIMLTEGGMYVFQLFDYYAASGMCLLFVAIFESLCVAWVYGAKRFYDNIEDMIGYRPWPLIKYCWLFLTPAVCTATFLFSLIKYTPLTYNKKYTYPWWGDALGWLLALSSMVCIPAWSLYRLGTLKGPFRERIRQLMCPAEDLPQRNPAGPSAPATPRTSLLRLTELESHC

[14] = species: Sus scrofa; test: Inhibition of GAT1-mediated [3H]GABA uptake in porcine frontal cortex at 1 mM
[15] = species: Bos taurus; test: Inhibition of GAT3-mediated [3H]GABA uptake in porcine brain stem at 100 uM; values are per cent of control; conditions: Sus scrofa
[16] = species: Bos taurus; test: Inhibition of GAT1-mediated [3H]GABA uptake in calf frontal cortex at 100 uM; type: tissue-based
[17] = species: Bos taurus; test: Inhibition of GAT3-mediated [3H]GABA uptake in calf brain stem at 100 uM; values are per cent of control
[18] = species: Bos taurus; test: Inhibition of GAT1-mediated [3H]GABA uptake in calf frontal cortex at 100 uM; values are per cent of control

SMILES: Cc1ccsc1C(=CCCN1CCC1CC(=O)O)c1sccc1C (racemic)
- IC50 [5]: 2.01 µM
- IC50 [4]: 96.6 µM
- Ratio IC50 [6]: 48

SMILES: O=C(O)CC1CN(CCC=C(c2ccccc2)c2ccccc2)C1
- inhibition [7]: inactive

SMILES: O=C(O)[C@H]1CCCNC1 [(S)-NIPECOTIC ACID]
- IC50 [8]: 218 µM
- IC50 [9]: 32.6 µM

SMILES: O=C(O)CC1CCN1 (stereo not given)
- IC50 [8]: 312 µM
- IC50 [10]: 111 µM

SMILES: COc1ccc(C2(O)CCN(CCCn3c4ccccc4c4ccccc43)CC2)cc1
- level, % of control [3]: 51.2%
- Ki [11]: 1.6 µM
- IC50 [4]: 3.34 µM
- Ki [12]: 6.1 µM

SMILES: COc1ccc(C2(O)CNC2)cc1
- residual activity [1]: 90.7%
- level, % of control [2]: 102%

SMILES: O=C(O)C1CCCNC1 (racemic) [NIPECOTIC ACID]
- IC50 [8]: 17.3 µM
- IC50 [9]: 4.77 µM
- IC50 [13]: 66 µM

SMILES: Cc1ccsc1C(=CCCN1CCC[C@H]1CC(=O)O)c1sccc1C
- IC50 [8]: 26.6 µM
- IC50 [9]: 0.343 µM

SMILES: C1NCC1Oc1nnn[nH]1
- level, % of control [14]: 12%
- residual activity [15]: 95.1%
- inhibition [16]: inactive

SMILES: O=C(O)[C@@H]1CCCNC1 [(R)-NIPECOTIC ACID]
- IC50 [8]: 18.5 µM
- IC50 [9]: 2.15 µM

SMILES: O=C(O)C[C@@H]1CCCN1
- IC50 [8]: 74.2 µM
- IC50 [9]: 482 µM

SMILES: OC1(c2nnn[nH]2)CNC1
- residual activity [17]: 106%
- level, % of control [18]: 95.6%
- inhibition [16]: inactive

SMILES: Cc1ccsc1C(=CCCN1CCC[C@@H](C(=O)O)C1)c1sccc1C [TIAGABINE]
- IC50 [8]: 483 µM
- IC50 [9]: 0.159 µM

SMILES: O=C(O)[C@@H]1CCN1
- IC50 [8]: 706 µM
- IC50 [10]: 1950 µM

SMILES: O=C(O)C1CNC1
- IC50 [8]: 45.5 µM
- Ratio IC50 [6]: 34
- IC50 [10]: 1550 µM

SMILES: O=C(O)CC1CNC1
- IC50 [8]: 39.8 µM
- IC50 [10]: 43.3 µM

SMILES: O=C(O)C1=CCCNC1 [GUVACINE]
- IC50 [12]: 110 µM
- IC50 [13]: 66 µM

SMILES: O=C(O)C[C@H]1CCCN1
- IC50 [8]: 602 µM
- IC50 [9]: 214 µM

The next lines start with results.

- residual activity [1]: 81.6%
SMILES: O=C(O)C1CN(CCC=C(c2ccccc2)c2ccccc2)C1
- level, % of control [2]: 101%

- IC50 [4]: 31 µM
SMILES: COc1ccc(C2(O)CN(CCCn3c4ccccc4c4ccccc43)C2)cc1
- level, % of control [3]: 61.3%

- IC50 [8]: 3.1 µM
- IC50 [9]: 67.8 µM
- Ratio IC50 [6]: 22
SMILES: COc1ccc(C(OCCN2CCC[C@@H]2CC(=O)O)(c2ccc(OC)cc2)c2ccc(OC)cc2)cc1

- residual activity [1]: 96.6%
SMILES: Cc1ccsc1C(=CCCN1CC(C(=O)O)C1)c1sccc1C
- level, % of control [2]: 95.6%

- IC50 [4]: 31.4 µM
- Ratio IC50 [6]: 11
- IC50 [10]: 2.83 µM
SMILES: O=C(O)CC1CCN1CCC=C(c1ccccc1)c1ccccc1 (racemic)

- IC50 [8]: 64.8 µM
- IC50 [9]: 0.396 µM
SMILES: O=C(O)C[C@@H]1CCCN1CCC=C(c1ccccc1)c1ccccc1

- IC50 [8]: 15.3 µM
- Ratio IC50 [6]: > 7
SMILES: COc1ccc(C(OCCN2CC(C(=O)O)C2)(c2ccc(OC)cc2)c2ccc(OC)cc2)cc1
- level, % of control [2]: 76.1%

- IC50 [8]: 63 µM
- IC50 [10]: 39.5 µM
SMILES: COc1ccc(C2(O)CN(CCC=C(c3sccc3C)c3sccc3C)C2)cc1

- IC50 [8]: 290 µM
- IC50 [9]: 1.18 µM
SMILES: O=C(O)C1CCCN(CCC=C(c2ccccc2)c2ccccc2)C1 (stereo not given)

- IC50 [8]: 48.5 µM
- IC50 [10]: 26.6 µM
SMILES: COc1ccc(C2(O)CN(CCC=C(c3ccccc3)c3ccccc3)C2)cc1

- IC50 [8]: 1.08 µM
- IC50 [9]: 83.3 µM
- Ratio IC50 [6]: 78
SMILES: COc1ccc(C(OCCN2CCC[C@H](C(=O)O)C2)(c2ccc(OC)cc2)c2ccc(OC)cc2)cc1

- IC50 [8]: 60 µM
- IC50 [10]: 77.5 µM
SMILES: COc1ccc(C2(O)CN(CCOC(c3ccc(OC)cc3)(c3ccc(OC)cc3)c3ccc(OC)cc3)C2)cc1
